Source: PubChem (several laboratories)
The list is not random: actives were taken first. Their share in the collection is about 3.4%.
TRPML3 agonist: activates the human TRPML3 channel | Q8TDD5 | HEK293 TRPML3-YFP, Fluo-8 calcium fluorescence; 100% = the carbachol control signal | activation, % at 3 µM | 220,000 compounds, 0.29% hits | AID 1448;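 active means activation above its plate's cutoff, the mean activation of the plate's test wells plus 3 SD, cut at about 12% in these data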
Target sequence (Q8TDD5 whole entry, looked up): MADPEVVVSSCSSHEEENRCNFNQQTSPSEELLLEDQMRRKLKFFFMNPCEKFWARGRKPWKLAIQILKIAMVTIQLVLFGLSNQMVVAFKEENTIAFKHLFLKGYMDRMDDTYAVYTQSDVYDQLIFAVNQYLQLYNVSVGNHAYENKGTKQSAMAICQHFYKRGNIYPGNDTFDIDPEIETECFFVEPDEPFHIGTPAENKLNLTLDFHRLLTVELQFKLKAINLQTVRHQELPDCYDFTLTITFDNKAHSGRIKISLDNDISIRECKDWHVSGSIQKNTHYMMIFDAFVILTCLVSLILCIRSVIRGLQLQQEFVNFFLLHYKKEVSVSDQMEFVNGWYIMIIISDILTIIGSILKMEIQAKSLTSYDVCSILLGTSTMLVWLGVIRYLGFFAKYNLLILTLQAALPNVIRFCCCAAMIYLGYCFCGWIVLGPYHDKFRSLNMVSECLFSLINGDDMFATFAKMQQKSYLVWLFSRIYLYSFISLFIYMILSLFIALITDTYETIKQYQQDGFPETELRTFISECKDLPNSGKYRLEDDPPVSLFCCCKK
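Test system – HEK293 line with stable expression of human TRPML3-YFP channel · Control set – carbachol 87 µM final as high control (100%), DMSO as low control (0%) · Signal – Fluo-8 calcium dye fluorescence, ex 470-495, em 515-575 nm · Incubation – 1-h 37 °C dye load, 5-s basal, 120-s post-compound reads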
GPR7 antag: antagonists of human GPR7 (neuropeptides B/W receptor 1). P48145. inhibition, % at 4.4 µM. GPR7-expressing cells, fluorescence antagonist assay. 290,000 compounds, 1.1% hits; in the data active means inhibition above about 16%, passing the limit was not always enough;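 further: cells stimulated with the agonist NPW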
LANA-H2A inh: blocks KSHV LANA binding to histone H2A/H2B; AID 2629; Q9QR71; cell-free LANA-H2A/H2B peptide, fluorescence polarization; 320,000 compounds, 0.6% hits; inhibition, % (concentration not given with the values); in the data active means inhibition mostly above about 10%, no sharp cut-off; inactive means mostly below about 6.7%
TRPN1 ag: zebrafish TRPN1 (NompC) channel agonism | HEK293 zebrafish TRPN1-YFP, Fluo-8 calcium fluorescence; 100% = response to 87 µM carbachol | activation, % at 3 µM | 220,000 compounds, 0.18% hits;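 active means activation above its plate's cutoff, the mean activation of test wells on that plate plus 3 SD, cut at about 19% in these data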
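Material: zebrafish TRPN1-YFP in HEK293 cells. Doses: one dose of 3 µM, 0.3% DMSO. Incubation: dye 1 h 37 °C plus 30 min RT. Measured by: intracellular calcium fluorescence with Fluo-8.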
TAAR1 antagonist: human TAAR1 antagonism; Q96RJ0; CHO RD-HGA16 TAAR1, Fluo-8 calcium fluorescence, antagonist; inhibition, % at 3 µM; 360,000 compounds, 1.5% hits; AID 624466;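 active means inhibition above a per-plate cutoff, the mean inhibition of test compounds on that plate plus 3 SD, cut at about 49% in these data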
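Test system – hTAAR1-expressing CHO RD-HGA16 cells, Gα16-coupled · Reagent – β-PEA at EC80 concentration, post-compound challenge · Compound dosing – 3 µM, single point · Timing – 140 s kinetic read after compound, 140 s after agonist · Detection – Fluo-8 intracellular calcium dye fluorescence, real-time kinetic reads · Control set – DMSO and EC80 PEA controls · Repeats – n of 1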
TAAR1 ag: agonists of human TAAR1. Q96RJ0. CHO RD-HGA16 TAAR1, Fluo-8 calcium fluorescence; vehicle wells 0%, saturating PEA agonist 100%. activation, % at 3 µM. 360,000 compounds, 0.99% hits. AID 624467;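 active means activation above the mean activation of all test compounds in the run plus 3 SD, cut at about 38% in these data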
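System: CHO RD-HGA16 cells carrying human TAAR1 plus Gα16; Incubation: 17-24 h seeding, 75 min 37 °C dye, 30 min RT; Measured by: Fluo-8 fluorescence, 5 s baseline then 140 s kinetic read; Control set: DMSO and PEA EC100; Replication: single well for each compound.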
TAAR1 ag conf: human TAAR1 agonism, confirmed | shares compounds with TAAR1 ag | 2,400 compounds, 82% hits | CHO RD-HGA16 TAAR1, Fluo-8 calcium fluorescence; scaled: DMSO 0%, maximal phenethylamine 100% | activation, % at 3 µM;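 active means activation above a cutoff set at the run's mean compound activation plus 3 SD, cut at about 39% in these data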
Ga16 nonsel ag: nonselective agonist in parental cells, TAAR1 agonist counter-screen | CHO-Ga16 parental, Fluo-8 calcium fluorescence; normalized to maximal ATP response, DMSO zero | activation, % at 3 µM | AID 651787 | shares compounds with TAAR1 ag | 2,400 compounds, 50% hits;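 active means activation above the run cutoff, the mean activation over all tested wells plus 3 SD, cut at about 12% in these data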
TAAR1 desens: counter-screen for human TAAR1 agonists: agonists that desensitize TAAR1. 2,400 compounds, 46% hits. inhibition, % at 3 µM. shares compounds with TAAR1 ag. CHO RD-HGA16 hTAAR1, Fluo-8 calcium, beta-PEA response inhibition;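 active means inhibition above the run cutoff, the mean inhibition of all test compounds plus 3 SD, cut at about 49% in these data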;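 further: beta-PEA stimulus applied at its EC80; loss of beta-PEA calcium signal after compound pretreatment read as receptor desensitization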
Ga16 antag count: nonselective Ga16 antagonism, counter-screen; shares compounds with TAAR1 ag; CHO-Ga16 ATP-induced calcium, Fluo-8 fluorescence; inhibition, % at 3 µM; 2,400 compounds, 39% hits;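 active means inhibition above the plate's mean compound inhibition plus 3 SD, computed per plate, cut at about 22% in these data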
Numbers stand for hits.

Screening COC(=O)c1cc2c(c3c4cc(F)ccc4n(S(=O)(=O)c4ccc(C)cc4)c13)C(=O)N(Cc1ccc(N(C)C)cc1)C2 returned TAAR1 antagonist inactive and TAAR1 ag inactive.
Screening CCOC(=O)[C@]12CCC=C1N(Cc1ccccc1)C(=O)[C@H](CC(=O)NCCc1ccccc1OC)C2 returned TAAR1 antagonist 52, TAAR1 ag 70, TAAR1 ag conf 91, Ga16 nonsel ag inactive, TAAR1 desens 75 and Ga16 antag count inactive.
`CCC1(c2ccc(F)cc2)NC(=O)N(CC(=O)N2c3ccccc3CC2C)C1=O` (centres undefined) gave LANA-H2A inh inactive, TAAR1 antagonist inactive, TAAR1 ag 75.6, TAAR1 ag conf 84.3, Ga16 nonsel ag 47.1, TAAR1 desens inactive and Ga16 antag count 29.8.
`CCN(Cc1nc2ccccc2c(=O)[nH]1)C(=O)COc1ccccc1-c1ccccc1` gave LANA-H2A inh inactive, TAAR1 antagonist inactive and TAAR1 ag inactive.
Cn1c(-c2ccc3c(c2)OCO3)cnc1NC(=O)CCC(=O)NCCc1ccccc1 was read as TRPML3 agonist inactive, GPR7 antag inactive, LANA-H2A inh inactive, TRPN1 ag inactive, TAAR1 antagonist inactive, TAAR1 ag 47, TAAR1 ag conf 40, Ga16 nonsel ag inactive, TAAR1 desens inactive and Ga16 antag count inactive.
CC1(c2nnc(-c3ccc(F)cc3)o2)CC(c2c(Cl)cccc2Cl)=NO1 (centres undefined) was read as LANA-H2A inh inactive, TAAR1 antagonist inactive and TAAR1 ag inactive.
Screening CCc1ccc2[nH]c(=O)c(C(c3nnnn3Cc3ccccc3)N3CCOCC3)cc2c1 (centres undefined) returned TRPML3 agonist inactive, GPR7 antag inactive, LANA-H2A inh inactive, TRPN1 ag inactive, TAAR1 antagonist inactive and TAAR1 ag inactive.
For C=CCN(CC=C)S(=O)(=O)c1ccc2nc(NC(=O)C(C)C)sc2c1 the results were TRPML3 agonist inactive, GPR7 antag inactive, LANA-H2A inh inactive, TRPN1 ag inactive, TAAR1 antagonist inactive, TAAR1 ag 39.5, TAAR1 ag conf 69.1, Ga16 nonsel ag 30.6, TAAR1 desens inactive and Ga16 antag count inactive.
`CNc1cncc(-c2ccoc2)n1` gave TAAR1 antagonist inactive and TAAR1 ag inactive.
For O=C(NN1C(=O)C2C(c3ccccc3)C=CC(c3ccccc3)C2C1=O)c1ccccc1 (centres undefined) the results were TRPML3 agonist inactive, GPR7 antag inactive, LANA-H2A inh inactive, TRPN1 ag inactive, TAAR1 antagonist 68, TAAR1 ag 70, TAAR1 ag conf inactive, Ga16 nonsel ag 13, TAAR1 desens inactive and Ga16 antag count 29.
COc1cccc(-c2noc(CCC(=O)NCCc3ccccc3)n2)c1 was read as GPR7 antag inactive, LANA-H2A inh inactive, TAAR1 antagonist inactive, TAAR1 ag 47, TAAR1 ag conf 67, Ga16 nonsel ag inactive, TAAR1 desens inactive and Ga16 antag count inactive.
Screening COC(=O)[C@]12C[C@H](CC(=O)NCc3ccc(OC)c(OC)c3)C(=O)N(CCC3=CCCCC3)C1=C[C@H](C(C)(C)C)O[C@@H]2C returned TAAR1 antagonist inactive and TAAR1 ag inactive.
`CC(Cc1ccccc1)N/C=C1/CC(=O)NC1=O` (centres undefined) gave TRPML3 agonist inactive, GPR7 antag inactive, LANA-H2A inh inactive, TRPN1 ag inactive, TAAR1 antagonist 54.3, TAAR1 ag 83.3, TAAR1 ag conf 91.0, Ga16 nonsel ag inactive, TAAR1 desens inactive and Ga16 antag count inactive.
For C[C@@H]1C=CCCO[C@]12C(=O)N(CC1CC1)c1ccccc12 the results were TAAR1 antagonist inactive and TAAR1 ag inactive.
For O=c1c2ccccc2n(CC(O)CN2CCCCC2)c2ccccc12 (centres undefined) the results were TRPML3 agonist inactive, GPR7 antag inactive, LANA-H2A inh inactive, TRPN1 ag inactive, TAAR1 antagonist inactive and TAAR1 ag inactive.
O=C(Cc1ccc(NC(=O)C2CCCN(C(=O)c3ccccc3)C2)cc1)Nc1cccc(C(=O)N2CCCC2)c1 (centres undefined) was read as TAAR1 antagonist inactive and TAAR1 ag inactive.
For CN1C(=O)c2ccc(N3CCCC3)cc2C1=O the results were TRPML3 agonist inactive, GPR7 antag inactive, LANA-H2A inh inactive, TRPN1 ag inactive, TAAR1 antagonist inactive and TAAR1 ag inactive.
Screening Cc1ccc(-c2nn(-c3ccccc3)cc2CSC(=N)N)cc1 returned TRPML3 agonist inactive, GPR7 antag inactive, LANA-H2A inh inactive, TRPN1 ag inactive, TAAR1 antagonist inactive, TAAR1 ag 76, TAAR1 ag conf 84, Ga16 nonsel ag 27, TAAR1 desens inactive and Ga16 antag count 25.
For CCOC(=O)c1c(CSC(=N)N)n(C)c2cc(Br)c(OC(C)=O)cc12 the results were TRPML3 agonist inactive, GPR7 antag inactive, LANA-H2A inh inactive, TRPN1 ag inactive, TAAR1 antagonist inactive and TAAR1 ag inactive.
`CNc1nc(N)c([N+](=O)[O-])c(NC2CCCCC2)n1` gave GPR7 antag inactive, LANA-H2A inh inactive, TAAR1 antagonist inactive, TAAR1 ag 59.7, TAAR1 ag conf 90.3, Ga16 nonsel ag 42.2, TAAR1 desens inactive and Ga16 antag count inactive.
Cc1cc(Cl)c(OCCCNC2CCCC2)c(Br)c1 was read as GPR7 antag inactive, LANA-H2A inh inactive, TAAR1 antagonist inactive, TAAR1 ag 58.0, TAAR1 ag conf inactive, Ga16 nonsel ag inactive, TAAR1 desens inactive and Ga16 antag count inactive.
CC1(CC(=O)N/N=C/c2ccc(-c3ccc(C(=O)O)cc3)o2)OCCO1 was read as TRPML3 agonist inactive, GPR7 antag inactive, LANA-H2A inh inactive, TRPN1 ag inactive, TAAR1 antagonist inactive and TAAR1 ag inactive.
`COC(=O)[C@]12CCCCC=C1N(Cc1cccc3ccccc13)C(=O)[C@H](CC(=O)NCCc1ccccc1OC)C2` gave TAAR1 antagonist inactive, TAAR1 ag 45, TAAR1 ag conf 44, Ga16 nonsel ag inactive, TAAR1 desens inactive and Ga16 antag count inactive.
